# Measured values published in ChEMBL document CHEMBL1240433, “Design, synthesis, and antitubercular evaluation of novel series of 3-benzofuran-5-aryl-1-pyrazolyl-pyridylmethanone and 3-benzofuran-5-aryl-1-pyrazolylcarbonyl-4-oxo-naphthyridin analogs” (Eur J Med Chem, 2010).
# pIC50: −log10 of the molar value.
# Experiments:
# [1] = system: Mycobacterium tuberculosis; experiment: Antitubercular activity against Mycobacterium tuberculosis ATCC 35801 infected in CD1 mouse lung at 25 mg/kg, iv after 6 weeks; assay type: functional
# Method in brief: (§1)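 Female CD-1 mice, 6 weeks old, six per group, were infected intravenously via the caudal vein with 10^6 to 10^7 viable organisms. Dosing at 25 mg/kg intraperitoneally began 10 days after infection. Viable counts came from serial 10-fold dilutions on 7H10 agar after incubation at 37 °C in ambient air for up to 6 weeks, compared with vehicle-treated controls.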
# Vero = experiment: Cytotoxicity against african green monkey Vero after 72 hrs by MTT assay; assay type: cell-based; details: Chlorocebus sabaeus
# Method in brief: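 Mammalian Vero cells were used to determine IC50. The read-out was cellular reduction of MTT to a formazan product, measured with a non-radioactive cell proliferation kit.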
# [2] = system: Mycobacterium tuberculosis; experiment: Antitubercular activity against Mycobacterium tuberculosis H37Rv after 6 weeks; assay type: functional
# Method in brief: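 Lowenstein-Jensen slope assay. DMSO stocks of 250 and 10 µg/mL were each mixed 0.8 mL into 7.2 mL L.J. medium, then inspissated at 75-80 °C for 3 days. A loopful of culture was dispersed with glass beads in sterile water by vortexing for 2 min and streaked onto the slopes. DMSO-only and drug-free media served as controls. Bacterial counts were read after 6 weeks at 37 °C.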
# [3] = system: Mycobacterium tuberculosis; experiment: Antitubercular activity against Mycobacterium tuberculosis ATCC 35801 infected in CD1 mouse spleen at 25 mg/kg, iv after 6 weeks; assay type: functional; method in brief: as §1
SMILES,log10cfu [1],pIC50 (Vero),MIC [2] [µg/mL],log10cfu [3]
CCn1cc(C(=O)N2N=C(c3cc4ccccc4o3)CC2c2ccco2)c(=O)c2ccc(C)nc21 (stereo not given),9.66,< 3.73,7.5,10.52
O=C(c1ccncc1)N1N=C(c2cc3ccccc3o2)CC1c1ccc(O)cc1 (stereo not given),7.46,< 3.70,4.5,8.2
CCn1cc(C(=O)N2N=C(c3cc4ccccc4o3)CC2c2ccc(N(C)C)cc2)c(=O)c2ccc(C)nc21 (stereo not given),4.82,< 3.68,9.2,6.53
CCn1cc(C(=O)N2N=C(c3cc4ccccc4o3)CC2c2ccc(Cl)cc2)c(=O)c2ccc(C)nc21 (stereo not given),11.52,< 3.79,8.3,12.12
O=C(c1ccncc1)N1N=C(c2cc3ccccc3o2)CC1/C=C/c1ccccc1 (stereo not given),10.8,< 3.67,8.6,11.6
CCn1cc(C(=O)N2N=C(c3cc4ccccc4o3)CC2c2cccc([N+](=O)[O-])c2)c(=O)c2ccc(C)nc21 (stereo not given),2.65,< 3.78,2.3,3.25
O=C(c1ccncc1)N1N=C(c2cc3ccccc3o2)CC1c1ccc(Cl)cc1 (stereo not given),13.8,< 3.66,11.5,12.4
COc1ccc(C2CC(c3cc4ccccc4o3)=NN2C(=O)c2ccncc2)cc1 (stereo not given),8.6,< 3.70,6.8,9.24
CCn1cc(C(=O)N2N=C(c3cc4ccccc4o3)CC2c2ccccc2)c(=O)c2ccc(C)nc21 (stereo not given),12.23,< 3.68,9.8,12.98
CCn1cc(C(=O)N2N=C(c3cc4ccccc4o3)CC2c2ccc(OC)cc2)c(=O)c2ccc(C)nc21 (stereo not given),9.32,< 3.81,6.3,10.77
CCn1cc(C(=O)N2N=C(c3cc4ccccc4o3)CC2c2ccc(OC)cc2O)c(=O)c2ccc(C)nc21 (stereo not given),8.42,< 3.81,4.2,9.28
CN(C)c1ccc(C2CC(c3cc4ccccc4o3)=NN2C(=O)c2ccncc2)cc1 (stereo not given),14.4,< 3.68,9.2,15.8
CCn1cc(C(=O)N2N=C(c3cc4ccccc4o3)CC2c2ccccc2C(=O)O)c(=O)c2ccc(C)nc21 (stereo not given),5.12,< 3.71,4.5,6.16
CCn1cc(C(=O)N2N=C(c3cc4ccccc4o3)CC2c2ccccc2[N+](=O)[O-])c(=O)c2ccc(C)nc21 (stereo not given),5.67,< 4.07,1.9,6.12
CCn1cc(C(=O)N2N=C(c3cc4ccccc4o3)CC2c2ccccc2OC)c(=O)c2ccc(C)nc21 (stereo not given),6.87,< 3.73,5.5,6.13
O=C(c1ccncc1)N1N=C(c2cc3ccccc3o2)CC1c1ccccc1 (stereo not given),9.4,< 3.68,8.5,10.6
O=C(O)c1ccccc1C1CC(c2cc3ccccc3o2)=NN1C(=O)c1ccncc1 (stereo not given),6.24,< 3.77,2.2,5.42
NNC(=O)c1ccncc1 [ISONIAZID],4.62,< 3.88,0.32,5.45
O=C(c1ccncc1)N1N=C(c2cc3ccccc3o2)CC1c1ccccc1O (stereo not given),7.2,< 3.71,3.7,9.45
CCn1cc(C(=O)N2N=C(c3cc4ccccc4o3)CC2c2ccccc2Cl)c(=O)c2ccc(C)nc21 (stereo not given),10.85,< 3.75,7.8,10.96
O=C(c1ccncc1)N1N=C(c2cc3ccccc3o2)CC1c1cccc([N+](=O)[O-])c1 (stereo not given),10.8,< 3.62,7.5,11.6
COc1ccc(C2CC(c3cc4ccccc4o3)=NN2C(=O)c2ccncc2)c(O)c1 (stereo not given),6.98,< 3.72,3.3,6.52
COc1ccccc1C1CC(c2cc3ccccc3o2)=NN1C(=O)c1ccncc1 (stereo not given),9.65,< 3.69,6.5,10.6
CCn1cc(C(=O)N2N=C(c3cc4ccccc4o3)CC2/C=C/c2ccccc2)c(=O)c2ccc(C)nc21 (stereo not given),4.61,< 3.77,5.5,6.32
O=C(c1ccncc1)N1N=C(c2cc3ccccc3o2)CC1c1ccccc1Cl (stereo not given),12.5,< 3.68,10.6,12.2
CCn1cc(C(=O)N2N=C(c3cc4ccccc4o3)CC2c2ccccc2O)c(=O)c2ccc(C)nc21 (stereo not given),4.11,< 3.80,1.2,5.36
CCn1cc(C(=O)N2N=C(c3cc4ccccc4o3)CC2c2ccc(O)cc2)c(=O)c2ccc(C)nc21 (stereo not given),5.49,< 3.83,3.2,7.21
CO[C@H]1/C=C/O[C@@]2(C)Oc3c(C)c(O)c4c(O)c(c(/C=N/N5CCN(C)CC5)c(O)c4c3C2=O)NC(=O)/C(C)=C\C=C\[C@H](C)[C@H](O)[C@@H](C)[C@@H](O)[C@@H](C)[C@H](OC(C)=O)[C@@H]1C [RIFAMPIN],3.21,< 4.13,0.6,3.98
O=C(c1ccncc1)N1N=C(c2cc3ccccc3o2)CC1c1ccco1 (stereo not given),11.4,< 3.68,9.6,12.6
O=C(c1ccncc1)N1N=C(c2cc3ccccc3o2)CC1c1ccccc1[N+](=O)[O-] (stereo not given),9.5,< 3.61,8.2,10.5
